This is a sample that favours compounds with a hit; in the whole collection about 1.2% have one here.
ARFGAP1 inhibitor – inhibitors of rat ARFGAP1 GAP activity, primary screen, biochemical, fluorescence polarization, GDP tracer | 360,000 tested, 0.26% active | Arfgap1-stimulated ARF1 GTP hydrolysis, GDP FP detection | inhibition, % at 16.5 µM | AID 651572, 2012;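 active means inhibition above a per-plate limit, mean inhibition of low control wells plus 3 SD, cut at about 25% in these data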;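 further: 0% = DMSO wells with enzyme and 100% = wells lacking Arfgap1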
Target sequence (Q62848 1-136 limits assumed): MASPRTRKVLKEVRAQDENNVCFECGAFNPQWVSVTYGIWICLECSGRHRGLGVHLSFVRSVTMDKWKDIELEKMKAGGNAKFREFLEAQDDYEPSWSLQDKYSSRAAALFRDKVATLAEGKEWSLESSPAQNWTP
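Material: rat Arfgap1 catalytic domain, aa 1-136; also added: human ARF1(Δ1-17)-GTP substrate; compound dosing: one concentration, 16.5 µM, DMSO 1.26%; incubation: GTP hydrolysis reaction 2 h at 25 °C; measured by: Tracer-displacement fluorescence polarization with EDTA stop, 620/688 nm; evaluation: % inhibition from polarization; repeats: one replicate per compound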
Rin1-Abl PPI inh – inhibitors of Rin1-Abl protein binding, primary screen, biochemical, TR-FRET; Tyrosine-protein kinase ABL1 (Homo sapiens) + Ras and Rab interactor 1 (Homo sapiens), …; inhibition, % at 7.35 µM; 360,000 tested, 0.4% active; AID 588664, 2011; in the data active means inhibition above about 5%, passing the limit was not always enough
GalR3 antagonist – GalR3 antagonists in HEK293 cells, primary screen, cell-based, fluorescence readout; HEK293 GalR3-CNG cAMP membrane potential fluorescence; galR3 body fused to GalR1 C-terminus; inhibition, % at 3 µM; 360,000 tested, 0.44% active; AID 651719, 2012;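 active means inhibition above the screen-wide average plus 3 SD, cut at about 13% in these data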;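 further: forskolin and galanin both at EC90 stimulate the cells; cAMP rise reported by CNG channel membrane potential dye signal; 0% = forskolin plus galanin with DMSO and 100% = forskolin alone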
Target sequence (O60755 1-299 limits assumed): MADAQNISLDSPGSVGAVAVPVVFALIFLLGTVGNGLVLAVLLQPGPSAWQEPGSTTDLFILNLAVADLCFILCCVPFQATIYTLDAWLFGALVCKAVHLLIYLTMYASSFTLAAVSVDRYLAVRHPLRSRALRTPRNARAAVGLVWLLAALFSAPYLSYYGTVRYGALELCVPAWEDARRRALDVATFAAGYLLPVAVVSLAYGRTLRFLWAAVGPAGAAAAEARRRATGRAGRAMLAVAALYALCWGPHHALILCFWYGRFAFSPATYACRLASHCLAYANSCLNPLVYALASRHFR
ASAP1 GAP inh – inhibitors of human ASAP1 ArfGAP activity, primary screen, biochemical, fluorescence polarization. Arf-GAP with SH3 domain, ANK repeat and PH domain-containing protein 1 (Homo sapiens), …. ASAP1-stimulated ARF1 GTP hydrolysis, GDP FP detection. inhibition, % at 16.5 µM. 360,000 tested, 0.19% active. AID 624377, 2012; in the data active means inhibition above about 25%;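 further: 0% = vehicle with enzyme and substrate and 100% = no enzyme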
Rin1 Abl conf – Rin1-Abl binding inhibitor retest, confirmation, biochemical, TR-FRET. inhibition, % at 7.35 µM. shares compounds with Rin1-Abl PPI inh. purified proteins. 1,300 tested, 49% active. AID 602124, 2011
GFP quench – GFP fluorescence inhibitors and quenchers, artefact control for Rin1-Abl interaction inhibitor project, biochemical. shares compounds with Rin1-Abl PPI inh. inhibition, % at 6.75 µM. 1,300 tested, 8.5% active. inhibitors/quenchers counterscreen. AID 602125, 2011;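 further: ABL1-eGFP fusion protein alone without its partner RIN1-SBP; 0% = protein with vehicle and 100% = wells lacking protein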
GFP quench DR – GFP fluorescence inhibitors and quenchers, dose response, artefact control for Rin1-Abl interaction inhibitor project, biochemical; 230 tested, under 10 active; GFP fluorescence interference/quenching counterscreen; shares compounds with Rin1-Abl PPI inh; AID 602182, 2012; IC50, µM; call rule not given here;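 further: ABL1-eGFP fusion protein alone without its RIN1 binding partner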
* hit, by the source's call; x = no result given; ! = not confirmed by another sample. Unless noted, no stated cut-off is given here; in the data, active means inhibition above about 6.5%; inactive means the rest.

SMILES	ARFGAP1 inhibitor	Rin1-Abl PPI inh	GalR3 antagonist	ASAP1 GAP inh	Rin1 Abl conf	GFP quench	others
Cc1nnc(N/N=C/c2ccc(Br)cc2)n1N	6	6.7*	-9	-4	-4	-2
CC1=NN(c2ccc(Cl)cc2)C(=O)C1	22	14*	3	-5	0	1
CC(=O)Oc1cc(C(=O)OCC(=O)NC23CC4CC(CC(C4)C2)C3)cc(OC(C)=O)c1OC(C)=O	-6	9.8*	-6	5	x	x
CCOC(=O)CCCCC(=O)c1[nH]c(=O)[nH]c1Cn1cnc2ccccc21	-6	71*	-3	-4	79*	1	GFP quench DR=>68
CN1CCN(c2ccc(CNC(=O)C3Cc4c(-c5ccc(Cl)cc5)ccnc4O3)cc2)CC1 (stereo not given)	6	15*	-8	-13	9.5*	1
Cc1ccc(S(=O)(=O)N2CC=C(C(=O)NC3CCCC3)CC2)cc1	5	9.4*	-6	-1	0	0
O=C(N[C@H](Cc1ccccc1)C(=O)N1CCN(c2ncccn2)CC1)[C@H]1O[C@@H](n2ccc(=O)[nH]c2=O)[C@H](O)[C@@H]1O	1	x	-8	-2	x	x
C[C@@H]1CNCCN1c1ccc(N2CCS(=O)(=O)CC2)c(C#N)c1	1	x	-5	-4	x	x
CCC1CCCCN1S(=O)(=O)c1ccc(NC(=O)c2cccs2)cc1 (stereo not given)	9	10*	0	9	0	-1
COc1ccc2nc(Nc3nc(C)c(CCC(C)C)c(=O)[nH]3)nc(C)c2c1	5	8.2*	-4	-6	-4	-2
COc1ccc(CN2C[C@@H](CO)O[C@@H](n3cnc4c(NC5CCC5)ncnc43)C2)cc1	-2	12*	-8	14	11*	0
Cc1cc(N2CCOCC2)nc(SCC(=O)c2ccc(Cl)cc2)n1	-8	15*	-5	15	15*	-1
O=C(NCc1ccccc1)[C@H]1CCCN1C(=O)[C@H]1CCCN1C(=O)c1ccccc1C(F)(F)F	1	x	6	-4	x	x
Cn1c(=O)c2c(nc(SCCCC#N)n2Cc2c(F)cccc2Cl)n(C)c1=O	-2	7.2*	-1	9	9.2*	-1
CCOC(=O)c1cnc(-n2[nH]c(C)cc2=O)[nH]c1=O	-5	14*	6	7	8.6*	7.8*
COc1ccc(NC(=O)COc2nsnc2N2CCOCC2)cc1	5	-3	-7	6	x	x
CC(=O)c1cccc(NC(=O)C2(C)Cc3c(-c4cccc(C(N)=O)c4)ccnc3O2)c1 (stereo not given)	1	8.2*	-3	-6	12*	2
Cc1ccc(C(=O)NCc2ccc3c(c2)OCO3)o1	5	1	-4	0	x	x
CCCn1c(SCC(=O)NC2CC2)nnc1-c1cccs1	-1	0	-2	4	x	x
CN=CC1=C(O)c2ccccc2C1=O	1	-6	-3	-5	x	x
CCOCCCNC(=O)C1CCC(CNS(=O)(=O)c2ccc(F)cc2)CC1 (stereo not given)	0	2	2	-3	x	x
C=CCc1ccccc1OCC(O)CN1CCN(c2ccccc2OC)CC1 (stereo not given)	5	7.4*!	-15	-2	-1	0
O=C(Nc1ccc(Cl)cc1)NC1CCCC1Cc1ccco1 (stereo not given)	x	8.4*	x	x	-2	3
Cc1cc(C)n(Cc2ccc(C(=O)O)cc2)n1	1	2	-2	-6	x	x
CN(CC(=O)Nc1cccc(C(F)(F)F)c1)C1=NS(=O)(=O)c2ccccc21	9	9.9*	-3	-2	4	-2
SMILES	ARFGAP1 inhibitor	Rin1-Abl PPI inh	GalR3 antagonist	ASAP1 GAP inh	Rin1 Abl conf	GFP quench	others
Nc1ccn([C@@H]2O[C@H](C(=O)N[C@H](Cc3ccccc3)C(=O)NCC(F)(F)F)[C@@H](O)[C@H]2O)c(=O)n1	-4	x	-6	-4	x	x
CCOC(=O)Cn1c(C)cc(=O)c2cccc(C)c21	6	2	-2	2	x	x
CSc1cccc(NC(=S)NN/C(=N/S(=O)(=O)c2ccccc2)N2CCCC2)c1	-8	x	-6	-5	x	x
O=C(O)C1Nc2c(O)cc(Cl)c([N+](=O)[O-])c2C2C=CCC12 (stereo not given)	-4	14*	-2	22	x	x
CN(CC(=O)Nc1cccc(Cl)c1)C1=NS(=O)(=O)c2ccccc21	6	-1	-1	-7	x	x
COc1ccc(C[C@H]2CN3C(=NC[C@@H]3Cc3ccc(O)cc3)N2C[C@H](C)NC(=O)c2ccc(C)c(Br)c2)cc1	x	9.4*	x	x	1	0
CCOC(=O)N1CCC(Nc2cc(C)nc3c(-c4ccccc4OC)c(C)nn23)CC1	2	6.2*	0	3	3	-1
CCN1CCN(c2ccc(S(=O)(=O)N3CCCCC3)cc2NC(=O)/C=C/c2ccc(F)cc2)CC1	12	2	1	6	x	x
CCOC(=O)C1=CCN(S(=O)(=O)c2ccc(Cl)cc2)C1c1cccc(F)c1 (stereo not given)	-4	x	-8	2	x	x
CC1CC(C)CN(CCCNC(=O)C2CCC(=O)N2C2CCCC2)C1 (stereo not given)	32*	3	1	-9	x	x
COc1cc(C2NC(=O)NC(C)=C2C(=O)OCc2ccccc2)ccc1O (stereo not given)	11	0	-2	-7	x	x
Cc1nc(-c2ccc(C(=O)N3CCCC3)cc2)cs1	1	6.2*	4	-11	-1	0
COc1ccc(N2CCN(c3nc4c(c(=O)n(C)c(=O)n4C)n3Cc3ccccc3)CC2)cc1	3	5.8*	5	8	7.7*	0
CCN(C(=O)Cc1ccc(NC2=NC3CS(=O)(=O)CC3S2)cc1)c1ccccc1 (stereo not given)	-13	15*	3	2	11*	-1
